Results pooled from the literature.
Compare with care: the assays were run in different laboratories.
Target: Dual specificity mitogen-activated protein kinase kinase 3 (MAP2K3, Homo sapiens, UniProt P46734)
Residues used in one study (P46734 1-347): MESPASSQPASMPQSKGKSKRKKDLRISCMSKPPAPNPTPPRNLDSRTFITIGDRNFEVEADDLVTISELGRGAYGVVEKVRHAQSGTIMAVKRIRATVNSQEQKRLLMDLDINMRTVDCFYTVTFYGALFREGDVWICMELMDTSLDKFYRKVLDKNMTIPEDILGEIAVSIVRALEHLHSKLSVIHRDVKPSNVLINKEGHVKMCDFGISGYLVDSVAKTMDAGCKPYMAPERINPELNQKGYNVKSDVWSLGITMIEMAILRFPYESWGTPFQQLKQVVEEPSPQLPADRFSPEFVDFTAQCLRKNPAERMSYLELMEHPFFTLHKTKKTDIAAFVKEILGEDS

| Compound | assay | conditions | endpoint | result |
| --- | --- | --- | --- | --- |
| Cc1ccc(C(=O)Nc2ccc(CN3CCN(C)CC3)c(C(F)(F)F)c2)cc1C#Cc1cnc2cccnn12 | enzyme activity, inhibitor | 23.5 nM | remaining activity | 94% |
| CN1CC(Oc2cnc(C#N)cc2-c2ccn3nc(NC(=O)C4CC4)cc3c2)C1 | enzyme activity, inhibitor | 1 µM | inhibition | -8% |
| Cc1ccc(C(=O)NCc2ccsc2)cc1C#Cc1cn(C(C)C)c2ncnc(N)c12 | enzyme activity, inhibitor | 1 µM | activity vs control | 77% |
| CC/C(=N\NC(=O)NCc1cccc(O)c1)c1ccc(O)c(C)c1O | enzyme activity, inhibitor | 0.1 µM | inhibition | -2.5% |
| Cc1c(NC(=O)c2cc(C(N)=O)nc3cc(F)ccc23)c(C(F)(F)F)nn1Cc1ccc(C(C)(C)C)cc1 | cell-free assay, competition with immobilised ligand | 1 µM | remaining binding | 90% |
| O=C(Nc1cnn(-c2csc(C(=O)NC3COC3)c2)c1)Nc1c(F)cccc1Cl | enzyme activity, inhibitor | 5 µM | remaining activity | 111% |
| CC(=O)C1=C(C)N(c2cccc(C(F)(F)F)c2)C(=O)N[C@@H]1c1ccc(C#N)nc1 | cell-free assay, competition with immobilised ligand | 1 µM | remaining binding | 95.2% |
| Nc1ncnc2occ(-c3ccc(NC(=O)Nc4cc(C(F)(F)F)ccc4F)cc3)c12 | cell-free assay, inhibitor | 20 µM | remaining signal | 11% |
| Cc1sc(C(=O)NC2COC2)cc1-n1cc(NC(=O)Nc2c(F)cccc2Cl)cn1 | enzyme activity, inhibitor | 10 µM | remaining activity | 88.8% |
| C[C@@H]1CCN(c2nccc(-c3cnn4ncccc34)n2)C1 | binding | 1 µM | remaining binding | 69% |
